# Measured values as given in ChEMBL document CHEMBL1671644, “Inhibition of human immunodeficiency virus type 1 infection by the candidate microbicide dapivirine, a nonnucleoside reverse transcriptase inhibitor” (Antimicrob Agents Chemother, 2009).
# Experiments:
# [1] = test system: Human immunodeficiency virus 1; test: Antiviral activity against HIV-1 subtype CRF05_DF V022824 harboring NNRTI V106I mutant infected in human MT4 cells assessed as inhibition of viral replication relative to HIV-1 3B; assay type: functional
# How it was run: (§1)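 MT-4 cells (3 x 10^4/well) infected with site-directed mutants or recombinant clinical isolates (200 TCID50/well) with drug, cultured 3 to 5 days. Viability read by MTT colorimetric antivirogram assay. IC50 by nonlinear regression; fold change = IC50 for the test isolate / IC50 for wild-type HIV-1 IIIB tested in parallel (mean or median).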
# [2] = test system: Human immunodeficiency virus 1; test: Antiviral activity against HIV-1 subtype CRF01_AE V029525 infected in human MT4 cells assessed as inhibition of viral replication relative to HIV-1 3B; assay type: functional
# How it was run: (§2)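 Recombinant clinical HIV-1 isolates (200 TCID50/well) were tested in MT-4 cells (3 x 10^4/well) over 3–5 days, with an MTT viability read-out. IC50 was fitted by nonlinear regression. Fold change is the isolate IC50 divided by the HIV-1IIIB IC50, tested in parallel.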
# [3] = test system: Human immunodeficiency virus 1; test: Antiviral activity against HIV-1 SM051 harboring NNTRI 100I and 103N mutant infected in human MT4 cells assessed as inhibition of viral replication relative to HIV-1 3B; assay type: functional; how it was run: as §1
# [4] = test system: Human immunodeficiency virus 1; test: Antiviral activity against HIV-1 subtype H V029523 harboring NNRTI K101Q and V179I mutant infected in human MT4 cells assessed as inhibition of viral replication relative to HIV-1 3B; assay type: functional; how it was run: as §1
# [5] = test system: Human immunodeficiency virus 1; test: Antiviral activity against HIV-1 subtype O V029524 harboring NNRTI A98G, V179E and Y181C mutant infected in human MT4 cells assessed as inhibition of viral replication relative to HIV-1 3B; assay type: functional; how it was run: as §1
# [6] = test system: Human immunodeficiency virus 1; test: Antiviral activity against HIV-1 subtype D V022819 infected in human MT4 cells assessed as inhibition of viral replication relative to HIV-1 3B; assay type: functional; how it was run: as §1
# [7] = test system: Human immunodeficiency virus 1; test: Antiviral activity against HIV-1 SM024 harboring NNTRI 190A mutant infected in human MT4 cells assessed as inhibition of viral replication relative to HIV-1 3B; assay type: functional; how it was run: as §1
# [8] = test system: Human immunodeficiency virus 1; test: Antiviral activity against HIV-1 SM012 harboring NNTRI 108I mutant infected in human MT4 cells assessed as inhibition of viral replication relative to HIV-1 3B; assay type: functional; how it was run: as §1
# [9] = test system: Human immunodeficiency virus 1; test: Antiviral activity against HIV-1 SM052 harboring NNTRI 101E and 103N mutant infected in human MT4 cells assessed as inhibition of viral replication relative to HIV-1 3B; assay type: functional; how it was run: as §1
# [10] = test system: Human immunodeficiency virus 1; test: Antiviral activity against HIV-1 SM002 harboring NNTRI 181C mutant infected in human MT4 cells assessed as inhibition of viral replication relative to HIV-1 3B; assay type: functional; how it was run: as §1
# [11] = test system: Human immunodeficiency virus 1; test: Antiviral activity against HIV-1 subtype H V022827 harboring NNRTI V179I mutant infected in human MT4 cells assessed as inhibition of viral replication relative to HIV-1 3B; assay type: functional; how it was run: as §1
# [12] = test system: Human immunodeficiency virus 1; test: Antiviral activity against HIV-1 subtype B V022810 harboring NNRTI A98S andK101R mutant infected in human MT4 cells assessed as inhibition of viral replication relative to HIV-1 3B; assay type: functional; how it was run: as §1
# [13] = test system: Human immunodeficiency virus 1; test: Antiviral activity against HIV-1 subtype B V022814 infected in human MT4 cells assessed as inhibition of viral replication relative to HIV-1 3B; assay type: functional; how it was run: as §1
# [14] = test system: Human immunodeficiency virus 1; test: Antiviral activity against HIV-1 subtype CRF01_AE V022820 infected in human MT4 cells assessed as inhibition of viral replication relative to HIV-1 3B; assay type: functional; how it was run: as §1
# [15] = test system: Human immunodeficiency virus 1; test: Antiviral activity against HIV-1 SM058 harboring NNTRI 227L and 106A mutant infected in human MT4 cells assessed as inhibition of viral replication relative to HIV-1 3B; assay type: functional; how it was run: as §1
# [16] = test system: Human immunodeficiency virus 1; test: Antiviral activity against HIV-1 subtype B V022809 infected in human MT4 cells assessed as inhibition of viral replication relative to HIV-1 3B; assay type: functional; how it was run: as §1
# [17] = test system: Human immunodeficiency virus 1; test: Antiviral activity against HIV-1 SM034 harboring NNTRI 188L mutant infected in human MT4 cells assessed as inhibition of viral replication relative to HIV-1 3B; assay type: functional; how it was run: as §1
# [18] = test system: Human immunodeficiency virus 1; test: Antiviral activity against HIV-1 subtype B V022811 infected in human MT4 cells assessed as inhibition of viral replication relative to HIV-1 3B; assay type: functional; how it was run: as §2
# [19] = test system: Human immunodeficiency virus 1; test: Antiviral activity against HIV-1 subtype D V022818 infected in human MT4 cells assessed as inhibition of viral replication relative to HIV-1 3B; assay type: functional; how it was run: as §1
# [20] = test system: Human immunodeficiency virus 1; test: Antiviral activity against HIV-1 SM030 harboring NNTRI 100I mutant infected in human MT4 cells assessed as inhibition of viral replication relative to HIV-1 3B; assay type: functional; how it was run: as §1
# [21] = test system: Human immunodeficiency virus 1; test: Antiviral activity against HIV-1 subtype B V022807 infected in human MT4 cells assessed as inhibition of viral replication relative to HIV-1 3B; assay type: functional; how it was run: as §2
# [22] = test system: Human immunodeficiency virus 1; test: Antiviral activity against HIV-1 subtype CRF02_AG V022830 infected in human MT4 cells assessed as inhibition of viral replication relative to HIV-1 3B; assay type: functional; how it was run: as §1
# [23] = test system: Human immunodeficiency virus 1; test: Antiviral activity against HIV-1 subtype C V022816 infected in human MT4 cells assessed as inhibition of viral replication relative to HIV-1 3B; assay type: functional; how it was run: as §2
# [24] = test system: Human immunodeficiency virus 1; test: Antiviral activity against HIV-1 subtype CRF05_DF V022823 infected in human MT4 cells assessed as inhibition of viral replication relative to HIV-1 3B; assay type: functional; how it was run: as §1
# [25] = test system: Human immunodeficiency virus 1; test: Antiviral activity against HIV-1 subtype B V022815 infected in human MT4 cells assessed as inhibition of viral replication relative to HIV-1 3B; assay type: functional; how it was run: as §2
# [26] = test system: Human immunodeficiency virus 1; test: Antiviral activity against HIV-1 subtype CRF02_AG V022826 infected in human MT4 cells assessed as inhibition of viral replication relative to HIV-1 3B; assay type: functional; how it was run: as §1
# [27] = test system: Human immunodeficiency virus 1; test: Antiviral activity against HIV-1 subtype CRF01_AE V022822 infected in human MT4 cells assessed as inhibition of viral replication relative to HIV-1 3B; assay type: functional; how it was run: as §1
# [28] = test system: Human immunodeficiency virus 1; test: Antiviral activity against HIV-1 subtype D V022832 infected in human MT4 cells assessed as inhibition of viral replication relative to HIV-1 3B; assay type: functional; how it was run: as §1
# [29] = test system: Human immunodeficiency virus 1; test: Antiviral activity against HIV-1 subtype CRF01_AE V022821 infected in human MT4 cells assessed as inhibition of viral replication relative to HIV-1 3B; assay type: functional; how it was run: as §2
# [30] = test system: Human immunodeficiency virus 1; test: Antiviral activity against HIV-1 subtype CRF01_AE V029521 infected in human MT4 cells assessed as inhibition of viral replication relative to HIV-1 3B; assay type: functional; how it was run: as §2
# [31] = test system: Human immunodeficiency virus 1; test: Antiviral activity against HIV-1 SM007 harboring NNTRI 103N mutant infected in human MT4 cells assessed as inhibition of viral replication relative to HIV-1 3B; assay type: functional; how it was run: as §1
# [32] = test system: Human immunodeficiency virus 1; test: Antiviral activity against HIV-1 subtype CRF02_AG V022808 infected in human MT4 cells assessed as inhibition of viral replication relative to HIV-1 3B; assay type: functional; how it was run: as §1
# [33] = test system: Human immunodeficiency virus 1; test: Antiviral activity against HIV-1 subtype C V022829 infected in human MT4 cells assessed as inhibition of viral replication relative to HIV-1 3B; assay type: functional; how it was run: as §1
# [34] = test system: Human immunodeficiency virus 1; test: Antiviral activity against HIV-1 subtype B V022812 harboring NNRTI V179I mutant infected in human MT4 cells assessed as inhibition of viral replication relative to HIV-1 3B; assay type: functional; how it was run: as §1
# [35] = test system: Human immunodeficiency virus 1; test: Antiviral activity against HIV-1 subtype H V022828 harboring NNRTI K101Q and V179I mutant infected in human MT4 cells assessed as inhibition of viral replication relative to HIV-1 3B; assay type: functional; how it was run: as §1
# [36] = test system: Human immunodeficiency virus 1; test: Antiviral activity against HIV-1 subtype CRF05_DF V022833 harboring NNRTI V179I mutant infected in human MT4 cells assessed as inhibition of viral replication relative to HIV-1 3B; assay type: functional; how it was run: as §1
# [37] = test system: Human immunodeficiency virus 1; test: Antiviral activity against HIV-1 subtype B V022813 infected in human MT4 cells assessed as inhibition of viral replication relative to HIV-1 3B; assay type: functional; how it was run: as §1
# [38] = test system: Human immunodeficiency virus 1; test: Antiviral activity against HIV-1 subtype C V022831 infected in human MT4 cells assessed as inhibition of viral replication relative to HIV-1 3B; assay type: functional; how it was run: as §1
# [39] = test system: Human immunodeficiency virus 1; test: Antiviral activity against HIV-1 subtype F V029522 infected in human MT4 cells assessed as inhibition of viral replication relative to HIV-1 3B; assay type: functional; how it was run: as §1
# [40] = test system: Human immunodeficiency virus 1; test: Antiviral activity against HIV-1 subtype CRF02_AG V022825 infected in human MT4 cells assessed as inhibition of viral replication relative to HIV-1 3B; assay type: functional; how it was run: as §1
# [41] = test system: Human immunodeficiency virus 1; test: Antiviral activity against HIV-1 SM026 harboring NNTRI 103N and 181C mutant infected in human MT4 cells assessed as inhibition of viral replication relative to HIV-1 3B; assay type: functional; how it was run: as §1
# [42] = Toxicity against human cervical tissue explants after 2 hrs by MTT assay
# How it was run: (§3)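 Ectocervical tissue explants, uninfected, exposed to drug for 2 or 24 h at 37°C. Viability by MTT dye reduction per milligram tissue, read right after exposure or after overnight culture following the 2-h exposure, as percent of unexposed controls. Four donors, each condition in triplicate; CC50 by nonlinear regression.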
# [43] = Toxicity against human cervical tissue explants after 24 hrs by MTT assay; how it was run: as §3
smiles,measurement,setting,value
Cc1ccnc2c1NC(=O)c1cccnc1N2C1CC1 [NEVIRAPINE],Ratio IC50,[1],3.1
same,Ratio IC50,[2],7
same,Ratio IC50,[3],22
same,Ratio IC50,[4],1.4
same,Ratio IC50,[5],89
same,Ratio IC50,[6],1
same,Ratio IC50,[7],96
same,Ratio IC50,[8],1
same,Ratio IC50,[9],22
same,Ratio IC50,[10],222
same,Ratio IC50,[11],0.4
same,Ratio IC50,[12],1.7
same,Ratio IC50,[13],2.4
same,Ratio IC50,[14],1.3
same,Ratio IC50,[15],22
same,Ratio IC50,[16],5
same,Ratio IC50,[17],222
same,Ratio IC50,[18],3.4
same,Ratio IC50,[19],0.5
same,Ratio IC50,[20],5
same,Ratio IC50,[21],3.4
same,Ratio IC50,[22],1.3
same,Ratio IC50,[23],3.8
same,Ratio IC50,[24],0.9
same,Ratio IC50,[25],1
same,Ratio IC50,[26],0.4
same,Ratio IC50,[27],0.8
same,Ratio IC50,[28],0.9
same,Ratio IC50,[29],1.2
same,Ratio IC50,[30],1.4
same,Ratio IC50,[31],22
same,Ratio IC50,[32],0.8
same,Ratio IC50,[33],0.6
same,Ratio IC50,[34],0.8
same,Ratio IC50,[35],1.1
same,Ratio IC50,[36],1.7
same,Ratio IC50,[37],1
same,Ratio IC50,[38],0.9
same,Ratio IC50,[39],2.1
same,Ratio IC50,[40],0.7
same,Ratio IC50,[41],222
CCCCCCCCCc1ccc(OCCOCCOCCOCCOCCOCCOCCOCCOCCO)cc1 [NONOXYNOL 9],CC50,[42],0.07%
same,CC50,[43],0.003%
